NR2E3 ag-1: NR2E3 (human) agonism; Q9Y5X4; GST-NR2E3/biotin-RetCOR TR-FRET, 1536-well; inhibition of corepressor binding, % at 4.78 µM; 0.12% of 320,000 active; AID 2300;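 active = percent inhibition above the cutoff of mean plus 3 SD of all tested compounds, set per screening campaign, cut at about 20% in these data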
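Format: 1536-well format; test system: GST-NR2E3 and biotin-RetCOR proteins; read-out basis: percent inhibition of TR-FRET ratio; timing: 5 h incubation at 4 °C; detection: time-resolved FRET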
GalR3 antag: antagonists of human GalR3; O60755; HEK293 GalR3-CNG cAMP membrane potential fluorescence; galR3 body fused to GalR1 C-terminus; inhibition, % at 3 µM; 0.44% of 360,000 active;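 active = inhibition above the screen-wide average plus 3 SD, cut at about 13% in these data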;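 note: forskolin and galanin both at EC90 stimulate the cells; cAMP rise reported by CNG channel membrane potential dye signal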
Target sequence (O60755 1-299 limits assumed): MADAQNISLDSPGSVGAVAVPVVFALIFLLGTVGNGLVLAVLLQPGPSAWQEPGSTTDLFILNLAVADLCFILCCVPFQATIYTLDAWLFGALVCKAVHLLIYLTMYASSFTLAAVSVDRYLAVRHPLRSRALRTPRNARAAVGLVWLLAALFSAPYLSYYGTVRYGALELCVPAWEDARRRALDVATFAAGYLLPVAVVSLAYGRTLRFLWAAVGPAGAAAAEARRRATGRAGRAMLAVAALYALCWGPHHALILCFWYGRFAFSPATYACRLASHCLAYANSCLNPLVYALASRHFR
NR2E3 ag-2: activates human NR2E3 receptor; Q9Y5X4; CHO-S Gal4-NCOR/VP16-NR2E3 two-hybrid, luciferase; inhibition of corepressor binding, % at 3.98 µM; 0.35% of 360,000 active; AID 602229;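 active = inhibition above the mean of all tested compounds plus 3 SD, cut at about 70% in these data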;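 note: higher means lower luciferase signal from less NR2E3 corepressor binding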
NR2F2 inh: inhibitors of human COUP-TFII (NR2F2) | inhibition, % at 8.6 µM | P24468 | 0.7% of 370,000 active | HEK293T NGFI-A luciferase reporter, luminescence;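 active = inhibition above a per-plate cutoff, mean inhibition of test wells between control levels plus 3 SD, cut at about 38% in these data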;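 note: cells cotransfected with COUP-TFII expression vector driving the NGFI-A reporter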
Target sequence (P24468 whole entry, looked up): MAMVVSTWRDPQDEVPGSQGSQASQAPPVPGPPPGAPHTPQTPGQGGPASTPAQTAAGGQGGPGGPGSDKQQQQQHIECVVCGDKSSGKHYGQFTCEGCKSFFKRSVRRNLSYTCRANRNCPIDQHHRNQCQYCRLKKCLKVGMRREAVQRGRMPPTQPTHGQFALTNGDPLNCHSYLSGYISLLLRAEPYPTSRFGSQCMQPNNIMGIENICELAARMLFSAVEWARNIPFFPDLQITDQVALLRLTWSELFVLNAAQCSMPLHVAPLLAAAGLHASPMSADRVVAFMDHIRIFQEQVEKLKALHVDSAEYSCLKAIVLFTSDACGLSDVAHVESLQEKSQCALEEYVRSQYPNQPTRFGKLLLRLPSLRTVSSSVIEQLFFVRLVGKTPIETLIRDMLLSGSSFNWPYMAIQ
SMARCA2 act: SMARCA2 function activation, primary screen; activation, % at 9.1 µM; MG213 cells, MMTV-luciferase reporter, dexamethasone, overnight; 1% of 370,000 active; in the data active = activation above about 7.8%
SMARCA2 act conf: confirmation of SMARCA2 (BRM) function activators; shares compounds with SMARCA2 act; AID 652260; activation, % at 9.1 µM; 30% of 3,500 active; MG213 cells, MMTV-luciferase with dexamethasone, luminescence, overnight; MG213 cells expressing E1A, Rb sequestered; DMSO wells 0%, reference activator 100%;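 active = activation above its plate's cutoff, the mean activation of tested wells plus 3 SD, cut at about 7.9% in these data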
GAL4-VP16 Luc: activates GAL4-VP16 luciferase, flagging SMARCA2 activator hits. AID 686939. activation, % at 9.1 µM. 41% of 3,500 active. HEK293 GAL4-VP16 pG5luc reporter, luciferase luminescence; scaled: DMSO wells 0%, SAHA wells 100%. shares compounds with SMARCA2 act;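 active = activation above the solvent-only control well mean plus 3 SD, averaged across control plates, cut at about 5.2% in these data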
Large screens that a line does not name were inactive (follow-up assays come after a bar, where shown). Only some compounds are listed: those with a hit (about 2.2% of all), similar ones and a draw of the others.

CCCC/C=C1/C(c2ccccc2)N(Cc2ccc(OC)cc2OC)C2=NC(c3ccccc3)CC(=O)N21 (stereo not drawn)	none (no result: NR2E3 ag-1, GalR3 antag, NR2E3 ag-2, SMARCA2 act)
CN(NC1OC(=O)c2ccccc21)c1ccc(Cl)cc1[N+](=O)[O-] (stereo not drawn)	none
CCOC(=O)c1sc(=NC(=O)c2cccs2)n(C)c1C	SMARCA2 act 12 | SMARCA2 act conf inactive | GAL4-VP16 Luc 14
CCOC(=O)Cn1cc(CN2C(C(=O)OC)CN(Cc3ccc(F)cc3)CCS2(=O)=O)nn1 (stereo not drawn)	none (no result: NR2E3 ag-1, GalR3 antag, NR2E3 ag-2)
CCCOc1ccc(C2C(C(=O)c3cc4ccccc4o3)=C(O)C(=O)N2c2cc(C)on2)cc1OC (stereo not drawn)	none
Cc1cc(NC(=O)CN(C)CCOc2ccccc2)ccc1Br	SMARCA2 act 8.4 | SMARCA2 act conf inactive | GAL4-VP16 Luc inactive
c1ccc(CN2CCC(Nc3nc(-c4cccnc4)nc4ccccc34)CC2)cc1	SMARCA2 act 8.5 | SMARCA2 act conf 19 | GAL4-VP16 Luc inactive
Cc1ccc(/C=N/N2CCN(Cc3ccc(C)cc3)CC2)cc1	none
CN(C)c1ccc(C(=O)/C=C/c2ccccc2)cc1	SMARCA2 act 10 | SMARCA2 act conf 8.6 | GAL4-VP16 Luc 14
Cc1ccc(C2Nc3ccccc3C(=O)N2CCCN2CCOCC2)cc1 (stereo not drawn)	none
COc1ccc(S(=O)(=O)N2CCN(C(=O)Cc3cccs3)CC2)cc1	SMARCA2 act 9.5 | SMARCA2 act conf inactive | GAL4-VP16 Luc inactive
COc1ccccc1NS(=O)(=O)c1ccc2oc(N)nc2c1	SMARCA2 act 11 | SMARCA2 act conf inactive | GAL4-VP16 Luc inactive
CCOCCCNC(=O)c1ccccc1OC1CCN(S(C)(=O)=O)CC1	none
CC1CCN(C(=S)NCCc2ccccc2)CC1	SMARCA2 act 8.7 | SMARCA2 act conf 11 | GAL4-VP16 Luc 6.7
COc1cc(C(=O)NCCOc2cccc3cccnc23)cc(OC)c1OC	SMARCA2 act 11 | SMARCA2 act conf inactive | GAL4-VP16 Luc inactive
COc1ccccc1OCCNC(=O)c1ccc(C(C)(C)C)cc1	SMARCA2 act 8.2 | SMARCA2 act conf inactive | GAL4-VP16 Luc inactive
COc1cc(Cl)ccc1OCc1cc(C(=O)N(C)C2CCOC2)no1 (stereo not drawn)	SMARCA2 act 8.7 | SMARCA2 act conf inactive | GAL4-VP16 Luc inactive
COc1ccc2nc(NC(=O)CSc3cn[nH]n3)sc2c1	none
Cc1cccc(NC(=O)CN2C(=O)N/C(=C/c3ccc(C)o3)C2=O)c1	SMARCA2 act 9.1 | SMARCA2 act conf inactive | GAL4-VP16 Luc inactive
CN1CCN(Cc2c(O)ccc3occ(C(=O)c4ccccc4)c23)CC1	none
CCN(CCNC(=O)[C@H]1C=C(OC)C(=O)C[C@H](c2ccccc2)[C@H]1C)C(C)=O	none (no result: NR2E3 ag-1, GalR3 antag, NR2E3 ag-2)
CC(C)(C)N1Cc2nnn(CC3CCCCC3)c2-c2cc(F)ccc2S1(=O)=O	none (no result: NR2E3 ag-1, GalR3 antag, NR2E3 ag-2)
COCCN1CCN(C(=O)c2cc(COc3ccc(Cl)cc3OC)on2)CC1	SMARCA2 act 8.3 | SMARCA2 act conf 13.6 | GAL4-VP16 Luc 9.7
O=C1OC(/C(=C\Nc2cc(Cl)ccc2O)[N+](=O)[O-])c2ccccc21 (stereo not drawn)	SMARCA2 act 33 | SMARCA2 act conf inactive | GAL4-VP16 Luc inactive
O=S(=O)(c1ccccc1Br)N(Cc1cn(Cc2ccccc2)nn1)C1CC1	none (no result: NR2E3 ag-1, GalR3 antag, NR2E3 ag-2)
O=C(c1ccc(Cl)cc1)C1CCN(Cc2ccccc2)CC1	SMARCA2 act 8.2 | SMARCA2 act conf inactive | GAL4-VP16 Luc inactive
Nc1cc(S(=O)(=O)Nc2ccccc2Cl)ccc1N1CCOCC1	none
O=C(CSc1ncnc2ccccc12)NCCc1ccccc1	none
CCC[C@H]1[C@@H](NCC2CCCCC2)CC[C@@]23CCCN2C(=O)CCC[C@@H]13	none (no result: NR2E3 ag-1, GalR3 antag, NR2E3 ag-2, SMARCA2 act)
O=C(CCCc1ccccc1)NC1CC1	none
CCOC(=O)Cn1cc(CN2CCS(=O)(=O)N(Cc3ccc(F)cc3)C(C(=O)OC)C2)nn1 (stereo not drawn)	SMARCA2 act 8.5 (no result: NR2E3 ag-1, GalR3 antag, NR2E3 ag-2) | SMARCA2 act conf inactive | GAL4-VP16 Luc inactive
CCN(CC)c1ccc(-c2nn3c(-c4ccc(C(C)(C)C)cc4)nnc3s2)cc1	none (no result: NR2E3 ag-1, GalR3 antag, NR2E3 ag-2)
O=C1NCCCC1C(=O)N/N=C/c1cccc(O)c1 (stereo not drawn)	none
N#Cc1ccc(/C=C\c2nccc3c2[nH]c2ccccc23)cc1	SMARCA2 act 9.9 | SMARCA2 act conf 10.2 | GAL4-VP16 Luc inactive
O=C1CCC/C(=N/NC(=O)C2CCN(S(=O)(=O)c3cccs3)CC2)C1	SMARCA2 act 8.7 | SMARCA2 act conf inactive | GAL4-VP16 Luc inactive
C/C(=N/NC(=O)c1cccnc1)c1cccc(O)c1	none (no result: NR2E3 ag-1, GalR3 antag, NR2E3 ag-2)
CCCCNC(=O)c1ccc(N2CCOCC2)c(NS(=O)(=O)c2ccc(OC)cc2)c1	none
O=C1c2ccccc2C(=O)N1c1ncc(Cc2ccc(Cl)cc2)s1	none
O=C(CNC(=O)c1ccc(Br)cc1)N/N=C/c1cccnc1	SMARCA2 act 10 | SMARCA2 act conf inactive | GAL4-VP16 Luc inactive
Cc1ccc(NC(=O)CN2C(=O)N/C(=C/c3ccc(C)o3)C2=O)cc1	none
O=C(CSc1nnc(-c2cccs2)o1)c1cccs1	SMARCA2 act 8.0 | SMARCA2 act conf 12 | GAL4-VP16 Luc 7.0
c1ccc(N2CCN(c3cnccn3)CC2)nc1	none
Cc1ccccc1CNC(=O)C1CCC(CNS(=O)(=O)c2cccc3cccnc23)CC1 (stereo not drawn)	none (no result: NR2E3 ag-1, GalR3 antag, NR2E3 ag-2)
COc1cccc(C(=O)N/N=C/C(Br)=C/c2ccccc2)c1	SMARCA2 act 12 | SMARCA2 act conf inactive | GAL4-VP16 Luc inactive
Cc1ccc(-c2nc3ccccn3c2NCc2ccc3c(c2)OCO3)cc1	SMARCA2 act 10 | SMARCA2 act conf 8.2 | GAL4-VP16 Luc inactive
C(=C\c1nc(-c2ccccc2)no1)/c1ccccc1	SMARCA2 act 8.9 | SMARCA2 act conf 9.3 | GAL4-VP16 Luc 9.1
CC(C)C[C@H]1COc2cc(Br)ccc2S(=O)(=O)N1Cc1cn(Cc2ccco2)nn1	none (no result: NR2E3 ag-1, GalR3 antag, NR2E3 ag-2)
CCOC(=O)c1cc(=O)[nH]c2ccccc12	none
O=C(COC(=O)c1nc(Cl)c(Cl)c(Cl)c1Cl)c1ccc[nH]1	SMARCA2 act 9.3 | SMARCA2 act conf 20.0 | GAL4-VP16 Luc inactive

Bioassay records (PubChem BioAssay)
